Results from publication PMC4477344 (Diabetes, 2015).
Where no end group is shown, it is not given here.

Experiments:
[1] = tested on: Dpp4; conditions: cited from earlier work
[2] = tested on: diet-induced obese (DIO) mice; test: GLP-1; assay type: in vivo, C57BL/6J male mice; conditions: continuous infusion for up to 16 weeks
Outline: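 Mice were started on high-fat diet at 6–10 weeks of age and fed it for 7–22 weeks. At 13–28 weeks of age they were randomized by body weight and given osmotic minipumps delivering vehicle (0.154 mol/L NaCl/0.2% human serum albumin) or test compound at 50–70 nmol/kg/day for […]. Body weight was recorded weekly and food intake twice weekly. Fat and lean mass were measured by DXA at week 15. n = 6 per group.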

In the case of GLP-1(7-36)amide, the “time of cleavage in vivo by Dpp4 to GLP-1(9-36)amide” value [1] is listed as 1 to 2 min.

In the case of LVKGR-NH2 [GLP-1(32-36)amide], the adverse effects [2] was “No adverse effects”.
